Assay [1] relates to SMMC-7721. As to the kind of experiment: Cytotoxicity against human SMMC-7721 cells assessed as cell viability after 24 hrs by MTT assay. It counts as functional, cell-based. Particulars: SMMC-7721, 24 h. The method in brief:
(§1)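 Cells pre-cultured 24 h at 37 C, then exposed for 24 h to compounds at […], with drug-free and DMSO solvent controls. MTT read-out: formazan dissolved in DMSO, absorbance at 568 nm. Inhibition rate taken relative to the negative control. IC50 from triplicate measurements.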

For another assay, the system named is L02. As to the kind of experiment: Cytotoxicity against human L02 cells assessed as cell viability after 24 hrs by MTT assay. It counts as functional, cell-based. Particulars: L02, 24 h. The method in brief: as §1
The subject of assay [2] is SMMC-7721. As to the kind of experiment: Induction of apoptosis in human SMMC-7721 cells assessed as late apoptotic cells at 100 ug/ml after 48 hrs annexin V-[…]/PI by flow cytometry (reference value: 2.42 to 3%). It counts as functional. The note with it: dose 100 µg/ml.
Assay [3] deals with SMMC-7721. The assay can be described thus: Induction of apoptosis in human SMMC-7721 cells assessed as necrotic cells at 10 ug/ml after 48 hrs annexin V-[…]/PI by flow cytometry (reference value: 0.15 to 0.29%). Particulars: dose 10 µg/ml. It counts as functional.
The subject of the next assay is MHCC97H. The assay can be described thus: Cytotoxicity against human MHCC97H cells assessed as cell viability after 48 hrs by MTT assay. It counts as functional, cell-based. In a few lines:
(§2)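 Cells pre-cultured 24 h at 37 C, then given fresh medium with compound at […] alongside drug-free and DMSO solvent controls. Incubated 48 h at 37 C, then MTT (2 mg/mL in PBS) added for 4 h. Formazan dissolved in DMSO and A568 read. Inhibition rate taken relative to the negative control. IC50 from triplicate measurements.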

For assay [4], the system named is SMMC-7721. As to the kind of experiment: Induction of apoptosis in human SMMC-7721 cells assessed as early apoptotic cells at 0.1 ug/ml after 48 hrs annexin V-[…]/PI by flow cytometry (reference value: 3.3 to 3.16%). Format: functional. Particulars: dose 0.1 µg/ml.
Assay [5] deals with SMMC-7721. The assay can be described thus: Induction of apoptosis in human SMMC-7721 cells assessed as late apoptotic cells at 10 ug/ml after 48 hrs annexin V-[…]/PI by flow cytometry (reference value: 2.42 to 3%). It counts as functional. Particulars: dose 10 µg/ml.
In another assay the test system is Huh-7. As to the kind of experiment: Cytotoxicity against human HUH-7 cells assessed as cell viability after 48 hrs by MTT assay. Particulars: Huh-7, 48 h. It counts as functional, cell-based. In a few lines:
as §2

For assay [6], the system named is SMMC-7721. As to the kind of experiment: Induction of apoptosis in human SMMC-7721 cells assessed as necrotic cells at 0.1 ug/ml after 48 hrs annexin V-[…]/PI by flow cytometry (reference value: 0.15 to 0.29%). It counts as functional. The note with it: dose 0.1 µg/ml.
In assay [7] the test system is SMMC-7721. As to the kind of experiment: Induction of apoptosis in human SMMC-7721 cells assessed as early apoptotic cells at 100 ug/ml after 48 hrs annexin V-[…]/PI by flow cytometry (reference value: 3.3 to 3.16%). Format: functional. The note with it: dose 100 µg/ml.
Assay [8] relates to SMMC-7721. The assay can be described thus: Induction of apoptosis in human SMMC-7721 cells assessed as necrotic cells at 100 ug/ml after 48 hrs annexin V-[…]/PI by flow cytometry (reference value: 0.15 to 0.29%). Particulars: dose 100 µg/ml. It counts as functional.
Assay [9] has as its system SMMC-7721. As to the kind of experiment: Cytotoxicity against human SMMC-7721 cells assessed as cell viability after 48 hrs by MTT assay. It counts as functional, cell-based. The note with it: SMMC-7721, 48 h. In a few lines:
as §2

Assay [10] relates to SMMC-7721. The assay can be described thus: Cytotoxicity against human SMMC-7721 cells assessed as cell viability after 48 hrs in presence of 100 umol/L FeSO4 by MTT assay. Format: functional, cell-based. The note with it: SMMC-7721, 48 h.
The subject of assay [11] is SMMC-7721. The assay can be described thus: Induction of apoptosis in human SMMC-7721 cells assessed as early apoptotic cells at 10 ug/ml after 48 hrs annexin V-[…]/PI by flow cytometry (reference value: 3.3 to 3.16%). Particulars: dose 10 µg/ml. It counts as functional.
The next assay has as its system MCF7. As to the kind of experiment: Cytotoxicity against human MCF7 cells assessed as cell viability after 48 hrs by MTT assay. Format: functional, cell-based. Particulars: MCF7, 48 h. The method in brief: as §2
Assay [12] can be described thus: Cytotoxicity against human HCCLM3 cells assessed as cell viability after 48 hrs by MTT assay. It counts as functional, cell-based. The note with it: HCCLM3, 48 h. The method in brief: as §2
The subject of the next assay is HCT-116. As to the kind of experiment: Cytotoxicity against human HCT-116 cells assessed as cell viability after 48 hrs by MTT assay. Particulars: HCT-116, 48 h. Format: functional, cell-based. In a few lines: as §2
The test system of assay [13] is SMMC-7721. The assay can be described thus: Induction of apoptosis in human SMMC-7721 cells assessed as late apoptotic cells at 0.1 ug/ml after 48 hrs annexin V-[…]/PI by flow cytometry (reference value: 2.42 to 3%). Format: functional. The note with it: dose 0.1 µg/ml.
The subject of the next assay is CCD-18Co. The assay can be described thus: Cytotoxicity against human CCD-18C0 cells assessed as cell viability after 48 hrs by MTT assay. It counts as functional, cell-based. The method in brief:
as §2

For assay [14], the system named is SMMC-7721. The assay can be described thus: Induction of apoptosis in human SMMC-7721 cells assessed as viable cells at 0.1 ug/ml after 48 hrs annexin V-[…]/PI by flow cytometry (reference value: 93.54 to 94.31%). It counts as functional. Particulars: read-out: Activity.
Assay [15] relates to SMMC-7721. The assay can be described thus: Induction of apoptosis in human SMMC-7721 cells assessed as viable cells at 10 ug/ml after 48 hrs annexin V-[…]/PI by flow cytometry (reference value: 93.54 to 94.31%). The note with it: read-out: Activity. Format: functional.
For a further assay, the system named is MCF-10A. The assay can be described thus: Cytotoxicity against human MCF-10A cells assessed as cell viability after 48 hrs by MTT assay. It counts as cell-based. The method in brief:
as §2

The test system of assay [16] is SMMC-7721. The assay can be described thus: Induction of apoptosis in human SMMC-7721 cells assessed as viable cells at 100 ug/ml after 48 hrs annexin V-[…]/PI by flow cytometry (reference value: 93.54 to 94.31%). Format: functional. The note with it: read-out: Activity.

With `COC1OC(=O)C(Br)=C1N1CCN([C@@H]2O[C@@H]3O[C@@]4(C)CC[C@H]5[C@H](C)CC[C@@H]([C@H]2C)[C@@]35OO4)CC1` (stereo partly drawn), the half-inhibitory concentration (IC50) with SMMC-7721 [1] was 290 nM; in the assay with L02 it was 260 nM.

On to `COC1OC(=O)C(Cl)=C1N1CCN([C@@H]2O[C@@H]3O[C@@]4(C)CC[C@H]5[C@H](C)CC[C@@H]([C@H]2C)[C@@]35OO4)CC1` (stereo partly drawn), for which the Activity with SMMC-7721 [2] was found to be 14.42%; with SMMC-7721 [3] it was 0.49%; in the assay with SMMC-7721 [4], 4.26%; in the assay on SMMC-7721 [5] it was 6.06%; with SMMC-7721 [6], 0.14%; with SMMC-7721 [7], 20.35%. Moreover, the Activity is 0.73% with SMMC-7721 [8], 8.77% in the assay on SMMC-7721 [11] and 3.21% in the assay on SMMC-7721 [13]. The half-maximal inhibitory concentration (IC50) came out at 100 nM in the assay with MHCC97H; 160 nM with Huh-7; 260 nM in the assay with SMMC-7721 [1]; 110 nM in the assay on SMMC-7721 [9]; 100 nM in the assay with SMMC-7721 [10]; 80 nM with MCF7. The half-maximal inhibitory concentration (IC50) was 100 nM in assay [12]; 100 nM in the assay on HCT-116; 100 nM with CCD-18Co; 320 nM with L02; 220 nM in the assay with MCF-10A. For the same molecule, in the assay with SMMC-7721 [14], the viability at 0.1 µg/mL came out at 88.6%. Moreover, the viability at 10 µg/mL in the assay on SMMC-7721 [15] turned out to be 82.1%. In addition, the viability at 100 µg/mL with SMMC-7721 [16] was found to be 60.3%.

For the molecule `CC[C@]1(O)C[C@H]2CN(CCc3c([nH]c4ccccc34)[C@@](C(=O)OC)(c3cc4c(cc3OC)N(C=O)[C@H]3[C@@](O)(C(=O)OC)[C@H](OC(C)=O)[C@]5(CC)C=CCN6CC[C@]43[C@@H]65)C2)C1` [VINCRISTINE], the IC50 in the assay on SMMC-7721 [1] worked out at 270 nM; in the assay with L02, 300 nM.

As for `C[C@H]1[C@H](O)O[C@@H]2O[C@@]3(C)CC[C@H]4[C@H](C)CC[C@@H]1[C@@]24OO3`, the IC50 with SMMC-7721 [1] was more than 700 nM; in the assay on L02 it was 220 nM.

On to `C[C@H]1[C@H](N2CCN(C3=C(Br)C(=O)O[C@@H]3O[C@H]3CC4CCC3(C)C4(C)C)CC2)O[C@@H]2O[C@@]3(C)CC[C@H]4[C@H](C)CC[C@@H]1[C@@]24OO3`, for which the IC50 in the assay with SMMC-7721 [1] and in the assay on L02 was 480 nM each time.

On to `C[C@@H]1CC[C@H]2[C@@H](C)C(=O)O[C@@H]3O[C@@]4(C)CC[C@@H]1[C@]32OO4` [ARTEMISININ], for which the IC50 in the assay with SMMC-7721 [1] stood at 630 nM; in the assay on L02, 430 nM.

Regarding `C[C@H]1[C@H](N2CCN(C3=C(Cl)C(=O)OC3O[C@H]3CC4CCC3(C)C4(C)C)CC2)O[C@@H]2O[C@@]3(C)CC[C@H]4[C@H](C)CC[C@@H]1[C@@]24OO3` (stereo partly drawn), the IC50 is 570 nM with SMMC-7721 [1] and 460 nM in the assay with L02.

`CC(C)[C@H]1CC[C@H](C)C[C@@H]1O[C@H]1OC(=O)C(Cl)=C1N1CCN([C@@H]2O[C@@H]3O[C@@]4(C)CC[C@H]5[C@H](C)CC[C@@H]([C@H]2C)[C@@]35OO4)CC1`: the half-inhibitory concentration (IC50) in the assay with SMMC-7721 [1] is 520 nM; with L02, 640 nM.

Consider `CCOC1OC(=O)C(Cl)=C1N1CCN([C@@H]2O[C@@H]3O[C@@]4(C)CC[C@H]5[C@H](C)CC[C@@H]([C@H]2C)[C@@]35OO4)CC1` (stereo partly drawn), for which the half-inhibitory concentration (IC50) in the assay on SMMC-7721 [1] was 560 nM; with L02, more than 700 nM.

With `CCOC1OC(=O)C(Br)=C1N1CCN([C@@H]2O[C@@H]3O[C@@]4(C)CC[C@H]5[C@H](C)CC[C@@H]([C@H]2C)[C@@]35OO4)CC1` (stereo partly drawn), the half-inhibitory concentration (IC50) came out at 430 nM with SMMC-7721 [1] and 500 nM with L02.

In the case of `CC(C)[C@H]1CC[C@H](C)C[C@@H]1O[C@H]1OC(=O)C(Br)=C1N1CCN([C@@H]2O[C@@H]3O[C@@]4(C)CC[C@H]5[C@H](C)CC[C@@H]([C@H]2C)[C@@]35OO4)CC1`, the half-inhibitory concentration (IC50) in the assay with SMMC-7721 [1] was 390 nM; in the assay with L02 it was 360 nM.

For the origin of these results see ChEMBL document CHEMBL4732241, “Synthesis of artemisinin-piperazine-furan ether hybrids and evaluation of in vitro cytotoxic activity” (Eur J Med Chem, 2021).
